Data: ChEMBL document CHEMBL1124934, “Synthesis and structure-activity relationships of dynorphin A-(1-8) amide analogues” (J Med Chem, 1990)
Square brackets hold non-standard residues; d marks the D form. Peptide text beside a SMILES is read from it. NMeY = CN[C@@H](Cc1ccc(O)cc1)C(=O)O; NMeF = CN[C@@H](Cc1ccccc1)C(=O)O

Tests used:
Mu-type opioid receptor [1] = target: T1, Mu-type opioid receptor (Cavia porcellus, UniProt P97266); test: Binding affinities against Opioid receptor mu 1 of guinea pig brain membrane using [3H]DAGO as the radioligand using competition binding assays.
T1 sequence (P97266 whole entry): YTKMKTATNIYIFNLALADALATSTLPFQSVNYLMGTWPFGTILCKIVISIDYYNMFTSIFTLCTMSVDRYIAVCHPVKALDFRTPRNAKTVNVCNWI
Procedure, shortened: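 μ-site competition binding on crude P2 membranes from male Hartley guinea pig brain (1 g original wet weight/20 mL, 50 mM Tris-HCl pH 7.6) with 5 nM [3H]DAGO and varied competitor, 60 min at 25 °C. GF/B filtration (1% polyethylenimine presoaked), six ice-cold buffer rinses, scintillation counting. Nonspecific binding with 10 μM levallorphan. Mean of five or six determinations ± SEM.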

Mu-type opioid receptor [2] = target: T1, Mu-type opioid receptor; test: Evaluated for inhibitory activity against Opioid receptor mu 1 of guinea pig ileum (GPI); format: tissue-based
[3] = target: Delta-type opioid receptor (Mus musculus, UniProt P32300); test: Evaluated for inhibitory activity against Opioid receptor delta 1 of mouse vas deferens (MVD).; format: tissue-based
Chain of Delta-type opioid receptor (P32300 whole entry): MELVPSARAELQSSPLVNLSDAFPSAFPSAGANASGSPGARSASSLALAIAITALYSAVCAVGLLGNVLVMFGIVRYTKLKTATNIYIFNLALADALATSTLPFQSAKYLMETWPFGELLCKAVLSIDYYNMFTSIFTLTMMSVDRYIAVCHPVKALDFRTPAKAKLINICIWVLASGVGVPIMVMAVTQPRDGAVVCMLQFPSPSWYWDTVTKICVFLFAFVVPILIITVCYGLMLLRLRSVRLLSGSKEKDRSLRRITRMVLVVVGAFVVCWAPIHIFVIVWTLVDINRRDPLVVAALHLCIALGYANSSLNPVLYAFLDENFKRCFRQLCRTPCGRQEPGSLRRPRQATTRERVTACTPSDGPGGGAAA

Mus musculus [4] = test: Evaluated for analgesic effect using mouse tail-pinch test after intravenous administration; format: functional
Procedure, shortened: (§1)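 Mice, intravenous dosing, tail-pinch analgesia test. Four doses per compound, each dose tested on at least eight animals, giving ED50 in mg/kg.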

Mus musculus [5] = test: Evaluated for analgesic effect using mouse tail-pinch test after intravenous administration; 1.27-3.29; format: functional; procedure, shortened: as §1
Mus musculus [6] = test: Evaluated for analgesic effect using mouse tail-pinch test after intravenous administration; 9.61-14.34; format: functional; procedure, shortened: as §1
Mus musculus [7] = test: Evaluated for analgesic effect using mouse tail-pinch test after intravenous administration; 0.35-1.71; format: functional; procedure, shortened: as §1
Mus musculus [8] = test: Evaluated for analgesic effect using mouse tail-pinch test after intravenous administration; 1.97-5.67; format: functional; procedure, shortened: as §1
Mus musculus [9] = test: Evaluated for analgesic effect using mouse tail-pinch test after intravenous administration; 0.11-0.52; format: functional; procedure, shortened: as §1
Mus musculus [10] = test: Evaluated for analgesic effect using mouse tail-pinch test after intravenous administration; 2.08-7.27; format: functional; procedure, shortened: as §1

Compound | IC50 (Mu-type opioid receptor [2]) [nM] | IC50 [3] [nM] | other results
CN[C@@H](Cc1ccc(O)cc1)C(=O)NCC(=O)NCC(=O)N[C@@H](Cc1ccccc1)C(=O)N[C@@H](CC(C)C)C(=O)N[C@@H](CCCNC(=N)N)C(=O)N(C)[C@@H](CCCNC(=N)N)C(=O)N[C@H](CC(C)C)C(N)=O | 0.5 | 4.8 | Ki (Mu-type opioid receptor [1]): 3.34 nM
CN[C@@H](Cc1ccc(O)cc1)C(=O)NCC(=O)NCC(=O)N[C@@H](Cc1ccccc1)C(=O)N[C@@H](CC(C)C)C(=O)N[C@@H](CCCCN=C(N)N)C(=O)N[C@@H](CCCN=C(N)N)C(=O)N[C@H](CC(C)C)C(N)=O | – | – | ED50 (Mus musculus [4]): > 8 mg/kg
CN[C@@H](Cc1ccc(O)cc1)C(=O)NCC(=O)NCC(=O)N(C)[C@@H](Cc1ccccc1)C(=O)N[C@@H](CC(C)C)C(=O)N[C@@H](CCCNC(=N)N)C(=O)N[C@@H](CCCNC(=N)N)C(=O)N[C@@H](CC(C)C)C(N)=O (H-[NMeY]GG[NMeF]LRRL-NH2) | 26.7 | 121 | –
CCCCCCNC(=O)[C@H](CC(C)C)NC(=O)[C@H](CCCN=C(N)N)NC(=O)[C@H](CCCN=C(N)N)NC(=O)[C@H](CC(C)C)NC(=O)[C@@H](Cc1ccccc1)NC(=O)CNC(=O)CNC(=O)[C@H](Cc1ccc(O)cc1)NC | – | – | ED50 (Mus musculus [4]): > 7 mg/kg
CN[C@@H](Cc1ccc(O)cc1)C(=O)NCC(=O)NCC(=O)N[C@H](Cc1ccccc1)C(=O)N[C@@H](CC(C)C)C(=O)N[C@@H](CCCN=C(N)N)C(=O)N(C)[C@@H](CCCN=C(N)N)C(=O)N[C@@H](CC(C)C)C(N)=O | – | – | ED50 (Mus musculus [5]): 2.04 mg/kg
CCNC(=O)[C@@H](CC(C)C)NC(=O)[C@H](CCCN=C(N)N)N(C)C(=O)[C@H](CCCN=C(N)N)NC(=O)[C@@H]1CSSC[C@@H](NC(=O)[C@@H](N)Cc2ccc(O)cc2)C(=O)NCC(=O)N[C@@H](Cc2ccccc2)C(=O)N1 [listing 1 of 2 here] | 0.007 | 0.13 | Ki (Mu-type opioid receptor [1]): 0.85 nM
CC(C)C[C@H](NC(=O)[C@H](CCCN=C(N)N)NC(=O)[C@H](CCCN=C(N)N)NC(=O)[C@H](CC(C)C)NC(=O)[C@H](Cc1ccccc1)NC(=O)CNC(=O)[C@H](C)NC(=O)[C@@H](N)Cc1ccc(O)cc1)C(N)=O (H-YAGFLRRL-NH2) | 6.9 | 9.1 | ED50 (Mus musculus [6]): 11.7 mg/kg
CN[C@@H](Cc1ccc(O)cc1)C(=O)NCC(=O)NCC(=O)N[C@@H](Cc1ccccc1)C(=O)N[C@@H](CC(C)C)C(=O)N[C@@H](CCCN=C(N)N)C(=O)N[C@@H](CCCN=C(N)N)C(=O)N[C@@H](CC(C)C)C(N)=O | > 3000 | – | –
CCNC(=O)[C@@H](CC(C)C)NC(=O)[C@H](CCCN=C(N)N)N(C)C(=O)[C@H](CCCN=C(N)N)NC(=O)[C@H](CC(C)C)NC(=O)[C@H](Cc1ccc([N+](=O)[O-])cc1)NC(=O)CNC(=O)CNC(=O)[C@H](Cc1ccc(O)cc1)NC | – | – | ED50 (Mus musculus [7]): 0.77 mg/kg
CCNC(=O)[C@H](CC(C)C)NC(=O)[C@H](CCCN=C(N)N)NC(=O)[C@H](CCCN=C(N)N)NC(=O)[C@H](CC(C)C)NC(=O)[C@@H](Cc1ccccc1)NC(=O)CNC(=O)CNC(=O)[C@H](Cc1ccc(O)cc1)NC | – | – | ED50 (Mus musculus [8]): 3.34 mg/kg
CN[C@@H](Cc1ccc(O)cc1)C(=O)NCC(=O)NCC(=O)N[C@@H](Cc1ccccc1)C(=O)N[C@@H](CC(C)C)C(=O)N(C)[C@@H](CCCN=C(N)N)C(=O)N[C@@H](CCCN=C(N)N)C(=O)N[C@H](CC(C)C)C(N)=O | 20.6 | 114 | –
CN[C@@H](Cc1ccc(O)cc1)C(=O)NCC(=O)NNC(=O)N[C@@H](Cc1ccccc1)C(=O)N[C@@H](CC(C)C)C(=O)N[C@@H](CCCNC(=N)N)C(=O)N[C@@H](CCCNC(=N)N)C(=O)N[C@H](CC(C)C)C(N)=O | 18.6 | 62.4 | –
CN[C@@H](Cc1ccc(O)cc1)C(=O)N[C@@H](C)C(=O)NCC(=O)N[C@@H](Cc1ccccc1)C(=O)N[C@@H](CC(C)C)C(=O)N[C@@H](CCCNC(=N)N)C(=O)N[C@@H](CCCNC(=N)N)C(=O)N[C@@H](CC(C)C)C(N)=O (H-[NMeY]AGFLRRL-NH2) | 13.9 | 25.7 | Ki (Mu-type opioid receptor [1]): 1.25 nM
CN[C@@H](Cc1ccc(O)cc1)C(=O)NCC(=O)NCC(=O)N[C@H](Cc1ccccc1)C(=O)N[C@H](CC(C)C)C(=O)N[C@@H](CCCNC(=N)N)C(=O)N[C@@H](CCCNC(=N)N)C(=O)N[C@@H](CC(C)C)C(N)=O | 82 | > 1740 | ED50 (Mus musculus [4]): > 6 mg/kg
CCNC(=O)[C@@H](CC(C)C)NC(=O)[C@H](CCCN=C(N)N)N(C)C(=O)[C@H](CCCN=C(N)N)NC(=O)[C@@H]1CSSC[C@@H](NC(=O)[C@@H](N)Cc2ccc(O)cc2)C(=O)NCC(=O)N[C@@H](Cc2ccccc2)C(=O)N1 [listing 2 of 2 here] | – | – | ED50 (Mus musculus [9]): 0.22 mg/kg
CN[C@@H](Cc1ccc(O)cc1)C(=O)NCC(=O)NCC(=O)N[C@H](Cc1ccccc1)C(=O)N[C@@H](CC(C)C)C(=O)N[C@@H](CCCNC(=N)N)C(=O)N[C@@H](CCCNC(=N)N)C(=O)N[C@@H](CC(C)C)C(N)=O | – | 5.2 | Ki (Mu-type opioid receptor [1]): 2.81 nM; ED50 (Mus musculus [10]): 3.89 mg/kg
